Bioassay records: PubChem BioAssay, The Scripps Research Institute Molecular Screening Center
TAAR1 ag: human TAAR1 agonists, primary screen, Fluo-8 calcium fluorescence, CHO RD-HGA16 cells; activation, % at 3 µM; vehicle wells 0%, saturating PEA agonist 100%; hit rate 0.99% among 360,000;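 active = activation above the mean activation of all test compounds in the run plus 3 SD, cut at about 38% in these data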
Target sequence (Q96RJ0 whole entry, looked up): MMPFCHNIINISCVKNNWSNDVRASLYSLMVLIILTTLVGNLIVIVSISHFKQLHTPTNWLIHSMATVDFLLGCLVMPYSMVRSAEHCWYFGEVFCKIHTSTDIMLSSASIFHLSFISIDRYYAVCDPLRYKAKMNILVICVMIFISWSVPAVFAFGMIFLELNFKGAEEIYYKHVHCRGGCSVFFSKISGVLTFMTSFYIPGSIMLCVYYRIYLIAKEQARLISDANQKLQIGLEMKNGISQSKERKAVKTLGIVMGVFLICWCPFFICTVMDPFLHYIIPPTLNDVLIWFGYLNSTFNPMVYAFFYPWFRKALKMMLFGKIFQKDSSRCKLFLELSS
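test system = CHO RD-HGA16 cells carrying human TAAR1 plus Gα16 | schedule = 17-24 h seeding, 75 min 37 °C dye, 30 min RT | compound dosing = 3 µM single concentration | control set = DMSO and PEA EC100 | replicates = n 1 | signal = Fluo-8 fluorescence, 5 s baseline then 140 s kinetic read | measure = percent activation vs PEA EC100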
CHO parental Ca: ATP-evoked calcium signal inhibitors, parental CHO, primary screen, counter-screen for OX1R antagonist project, cell-based, fluorescence, Fluo-8 calcium dye; AID 463079, 2010; parental CHO-K1, ATP-induced calcium, Fluo-8 fluorescence; inhibition, % at 5.6 µM; hit rate 0.63% among 330,000;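 active = inhibition above that plate's mean sample inhibition plus 3 SD, cut at about 26% in these data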;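 note: 0% = ATP-challenged DMSO wells and 100% = DMSO wells without ATP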
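Assay system: untransfected parental CHO cell line. Also added: ATP agonist challenge. Dosing: one dose, 5.6 µM nominal. Measured by: Fluo-8 fluorescence. Read-out: % inhibition. Benchmarks: ATP wells versus no-ATP DMSO wells. Repeats: no replicates.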
GalR3 antagonist: GalR3 antagonists in HEK293 cells, primary screen, cell-based, fluorescence readout; hit rate 0.44% among 360,000; inhibition, % at 3 µM; HEK293 GalR3-CNG cAMP membrane potential fluorescence; galR3 body fused to GalR1 C-terminus; AID 651719, 2012; Galanin receptor type 3 (Homo sapiens), O60755;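 active = inhibition above the screen-wide average plus 3 SD, cut at about 13% in these data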;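 note: forskolin and galanin both at EC90 stimulate the cells; cAMP rise reported by CNG channel membrane potential dye signal; 0% = forskolin plus galanin with DMSO and 100% = forskolin alone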
Target sequence (O60755 1-299 limits assumed): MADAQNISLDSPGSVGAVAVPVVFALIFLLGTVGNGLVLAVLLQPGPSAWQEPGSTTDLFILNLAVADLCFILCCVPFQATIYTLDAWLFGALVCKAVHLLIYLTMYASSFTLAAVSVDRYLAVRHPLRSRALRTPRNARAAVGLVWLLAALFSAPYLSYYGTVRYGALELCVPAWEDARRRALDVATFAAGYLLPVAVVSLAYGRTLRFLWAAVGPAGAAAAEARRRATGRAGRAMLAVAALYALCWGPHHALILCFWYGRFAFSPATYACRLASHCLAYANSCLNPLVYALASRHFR
OX1R antag-1: antagonists of human orexin 1 receptor (OX1R); Orexin/Hypocretin receptor type 1 (Homo sapiens), O43613; OX1R-expressing cells, FRET antagonist read-out; inhibition, % at 6.6 µM; hit rate 1.8% among 330,000; AID 485270, 2010; in the data active = inhibition mostly above about 38%, no sharp cut-off; inactive = mostly below about 40%;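 note: 0% = agonist challenge alone and 100% = reference antagonist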
TAAR1 antag: human TAAR1 antagonists, primary screen, Fluo-8 calcium fluorescence, CHO RD-HGA16 cells; antagonist; inhibition, % at 3 µM; hit rate 1.5% among 360,000;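 active = inhibition above a per-plate cutoff, the mean inhibition of test compounds on that plate plus 3 SD, cut at about 49% in these data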;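 note: 0% = DMSO plus EC80 beta-PEA response and 100% = DMSO alone without agonist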
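System: RD-HGA16 CHO cells with stable hTAAR1 and Gα16 | Probe or stimulus: EC80 β-phenethylamine stimulus | Dosing: 3 µM, single point | Times: Dye loading 75 min at 37 °C, then 30 min room temperature | Measured by: Fluo-8 calcium-sensitive fluorescence | Read-out basis: % inhibition of agonist calcium response | Replicates: n of 1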
OX1R antag-2: OX1R (HCRTR1) antagonists, primary screen, fluorescence, CHO/OX1R cells, Fluo-8 calcium, orexin A | Orexin/Hypocretin receptor type 1 (Homo sapiens), O43613 | inhibition, % at 5 µM | hit rate 0.43% among 330,000 | Fluo-8 calcium fluorescence;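 active = inhibition above its plate's threshold, mean inhibition of all tested compounds on the plate plus 3 SD, cut at about 37% in these data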;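 note: 0% = orexin A challenge wells and 100% = SB-334867-A antagonist wells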
OX1R HTRF confirm: OX1R (HCRTR1) antagonists, confirmation, cell-based, HTRF | OX1R-expressing cells, HTRF antagonist assay | shares compounds with OX1R antag-1 | inhibition, % at 6.6 µM | hit rate 49% among 1,800; in the data active = inhibition above about 55%;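 note: CHO cells expressing OX1R stimulated with orexin A at about EC80; 0% = agonist challenge alone and 100% = reference antagonist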
CHO-K1 HTRF: signal inhibition in parental CHO-K1 cells, counter-screen for OX1R antagonist project, cell-based, HTRF; shares compounds with OX1R antag-1; HTRF counterscreen; hit rate 48% among 1,800; inhibition, % at 6.6 µM; in the data active = inhibition above about 17%;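 note: 0% = agonist challenge with vehicle and 100% = vehicle alone without agonist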
* hit, by the source's call; . = no result shown. In the library only some 4.2% were active in any assay of this set; here they are far more common.

SMILES	TAAR1 ag	CHO parental Ca	GalR3 antagonist	OX1R antag-1	TAAR1 antag	OX1R antag-2	OX1R HTRF confirm	CHO-K1 HTRF
O=C(/C=C/c1ccc([N+](=O)[O-])cc1)NNC(=O)C1CC1	3.4	-0.9	2.6	137.3*	-6.6	1.0	49.0	65.7*
CCC[n+]1c2ccccc2cc2ccccc21	4.0	-16.6	-4.6	83.6*	0.3	-9.1	47.7	54.1*
CN(CCO)C1=NS(=O)(=O)c2cc([N+](=O)[O-])ccc21	8.3	-8.6	-3.0	95.1*	9.1	-9.5	66.3*	93.9*
CCOC(=O)C(Cc1ccccc1)C1(C)Oc2ccccc2O1 (configuration not stated)	5.8	.	-8.1	.	-13.0	.	.	.
Cc1ccc(CNC(=O)CN2C(=O)C3(OCCCO3)c3ccccc32)cc1	.	-6.9	.	20.8	.	-33.7	.	.
COc1ccc(CNc2nc(-c3ccccc3)nc3ccccc23)cc1OC	7.7	-13.9	-7.3	85.0*	-40.6	11.7	67.7*	5.6
O=C(NC1CCCCC1)C1CCCN1S(=O)(=O)c1ccc(Cl)cc1 (configuration not stated)	-0.1	-10.5	0.0	35.2	14.6	-8.9	.	.
CC(=O)N(/N=C1\Sc2ccccc2C1=O)c1cccc(C)c1	9.5	1.8	-0.5	105.3*	7.1	9.3	19.3	11.8
CCCNC(=O)C(NS(=O)(=O)c1cccc2nsnc12)c1ccccc1 (configuration not stated)	2.4	-20.2	-1.2	97.5*	-26.3	-31.1	63.9*	35.7*
Cc1csc(NC(=O)CSCC(=O)O)c1-c1nc2ccccc2s1	1.9	-8.0	1.1	82.7*	-9.8	23.4	87.7*	14.7
O=C(CSc1cccc2cccc(Cl)c12)NC1=NCCS1	6.4	-5.8	-0.4	111.9*	10.4	1.7	35.3	8.6
CC(=O)N1CCc2cc(N=NC3=C(O)CCCC3=O)ccc21	13.9	-2.9	8.5	151.9*	-10.5	-7.4	74.0*	81.7*
CCOC(=O)c1ccc([N+](=O)[O-])cc1NC(C)=O	-1.1	-4.9	-2.6	82.8*	-12.2	2.4	35.0	43.7*
Cc1ccc(S(=O)(=O)N2CCCC2C(=O)N(C)Cc2cccs2)cc1 (configuration not stated)	3.3	-10.3	-5.3	7.5	-5.2	-6.1	.	.
COc1ccc(/C=C(\NC(=O)c2cccs2)C(=O)Nc2ccccc2C)cc1OC	9.3	-5.2	4.7	11.1	16.7	-3.6	.	.
O=C(C1CCCN(S(=O)(=O)c2ccccc2[N+](=O)[O-])C1)N1CCCC1 (configuration not stated)	-0.4	1.4	-2.3	122.2*	2.5	22.2	27.0	4.1
CCOC(=O)N1CCN(CCC(=O)c2ccc(Br)cc2)CC1	14.6	.	-7.0	.	3.6	.	.	.
Clc1ccc(CN=C(Nc2ccccc2)NC2CCCCC2)cc1	14.1	-16.4	-9.9	15.3	6.6	-24.2	.	.
O=C(Cn1cnc2cc([N+](=O)[O-])ccc2c1=O)NCc1ccccc1	-0.7	-11.5	-2.9	95.3*	6.3	-14.9	54.9*	61.9*
COc1ccc(CN2C(=O)NC3(CCCC3)C2=O)cc1F	5.9	-7.6	-2.9	6.7	0.5	-26.3	.	.
Cn1cccc([N+](=O)[O-])c1=O	1.9	.	-3.0	.	-24.6	.	.	.
O=C(COC(=O)CCCOc1ccccc1)NNC(=O)c1ccc([N+](=O)[O-])cc1	1.1	-1.0	-2.8	41.6	-3.2	-10.8	.	.
COc1ccc(C(=O)n2nc(-c3ccccc3)nc2N)cc1OC	10.1	-4.4	0.8	25.8	9.3	-17.0	.	.
Cc1cc(C)c2[nH]c3nc(SCC(=O)O)nnc3c2c1	9.6	-9.3	-8.2	104.3*	-5.6	0.6	25.8	13.7
O=S(=O)(c1cccc2nsnc12)N1CCN(c2ncccn2)CC1	7.4	-16.6	4.5	84.4*	21.1	-16.0	25.3	20.3*
SMILES	TAAR1 ag	CHO parental Ca	GalR3 antagonist	OX1R antag-1	TAAR1 antag	OX1R antag-2	OX1R HTRF confirm	CHO-K1 HTRF
COc1cc(/C=C(\C#N)C(=O)NCC2CCCO2)ccc1OC(=O)c1ccco1 (configuration not stated)	22.6	-15.6	-2.2	7.3	1.0	-8.8	.	.
COc1ccc2ncc(S(=O)(=O)c3ccccc3)c(N3CCN(c4ccccc4)CC3)c2c1	0.5	-29.0	2.6	40.6	-11.1	-3.9	.	.
O=C(COC(=O)c1n[nH]c(=O)c2ccccc12)NCc1ccccc1	7.0	-5.9	-1.7	1.9	-7.0	-1.2	.	.
CCS(=O)(=O)N1CCN(c2ccccc2F)CC1	1.6	-9.1	-2.5	3.3	4.8	-5.0	.	.
COc1ccc(N=NC2=C(O)CC(C)(C)CC2=O)cc1	1.6	-4.4	0.0	102.1*	1.6	-10.1	32.8	27.8*
CN1CCc2cc3c(c4c2[C@H]1[C@H](O)c1ccccc1-4)OCO3	0.2	-0.9	-3.2	119.2*	-18.6	-17.4	66.0*	35.3*
Nc1ncc(-c2ccc([N+](=O)[O-])cc2)cn1	0.9	-11.4	-1.1	104.6*	1.2	-1.1	39.2	41.5*
CCN(C(=O)CN1C(=O)c2ccc([N+](=O)[O-])cc2C1=O)C1CCS(=O)(=O)C1 (configuration not stated)	1.7	5.8	0.1	90.5*	5.4	-4.7	63.8*	73.7*
COc1ccc(NC(=S)N2CCN(S(=O)(=O)c3ccc(F)cc3)CC2)cc1OC	3.8	-17.2	-1.6	4.3	3.1	-11.6	.	.
COc1ccc2cc3c(N)c(C(=O)N4CCCC4)sc3nc2c1	2.0	-11.1	0.8	97.5*	-9.9	6.2	88.8*	10.7
Cc1ccccc1N=C1c2cc([N+](=O)[O-])ccc2-c2ncccc21	9.5	-8.7	-2.4	159.7*	-2.1	-9.3	36.3	41.9*
COCCCNC(=O)CN1C(=O)/C(=C\c2ccc(C)cc2)Sc2ccccc21	5.5	-12.7	-9.0	77.7*	-2.9	15.1	37.5	-5.1
C/C(=C\C(=O)c1ccncc1)Nc1ccccc1O	3.3	3.4	-4.0	91.3*	20.2	-0.1	24.0	6.6
COc1ccc(NC(=O)CCCCCN2C(=O)[C@@H]3Cc4ccccc4CN3C2=O)cc1Cl	1.5	-38.2	-6.7	28.9	2.5	-28.3	.	.
CCn1c(=O)c(=O)[nH]c2cc(C(=O)N3CCN(Cc4ccc5c(c4)OCO5)CC3)ccc21	1.0	-6.1	-0.5	5.0	-25.2	4.4	.	.
